Consider eight molecules from ChEMBL document CHEMBL1140410, “Discovery of the novel antithrombotic agent 5-chloro-N-({(5S)-2-oxo-3- [4-(3-oxomorpholin-4-yl)phenyl]-1,3-oxazolidin-5-yl}methyl)thiophene- 2-carboxamide (BAY 59-7939): an oral, direct factor Xa inhibitor” (J Med Chem, 2005).

What is called bioavailability is the share of a dose that reaches the circulation, judged against a reference dose that is usually intravenous. Higher therefore signals good availability. In general, ED50 refers to the dose that gives a 50% effect, or the effect in half of the subjects. Read a high ED50 as weaker potency. The term half-life denotes the time needed for the level to fall by half in the phase considered. As a reminder, the clearance is a measure of how efficiently the substance is removed, as volume per time. A word on the IC50: it is the point on the concentration scale where inhibition reaches its midpoint. Read a high IC50 as weaker potency in that assay.

Where only a bound is given, the exact number is not on record here.

For data set [1], the target named is T1, Coagulation factor X (Homo sapiens, UniProt P00742). As to the kind of experiment: In vitro inhibitory concentration of compound required to double the time to fibrin formation upon incubation with human plasma for 10 minutes at 37 degrees C. In kind it is functional, cell-free. The procedure, abridged:
(§1)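 Inhibitor at increasing concentrations, or solvent, added to plasma and incubated 10 min at 37 °C. PT then measured in a coagulometer using commercial kits and compared with control plasma. Value is the concentration that doubles time to fibrin formation.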

Data set [2] is filed under the species Rattus norvegicus. As to the kind of experiment: In vitro inhibitory concentration of compound required to double the time to fibrin formation upon incubation with rat plasma for 10 minutes at 37 degrees C. Type of data set: functional. Put shortly:
as §1

A short description of data set [3]: Oral bioavailability in rat. In kind it is ADME, organism-based. The note with it: in vivo.
Data set [4] deals with Rattus norvegicus. Description: In vivo antithrombotic activity of compound in the arteriovenous shunt model in anesthetized rats after peroral administration. Type of data set: functional. The note with it: po. The procedure, abridged: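 Anesthetized rats, AV shunt from right carotid artery to left jugular vein, containing a nylon thread folded into a 20 mm double string. Compound in solutol/ethanol/water (40%/10%/50% v/v/v), or vehicle, dosed orally 90 min before thrombus induction. Shunt opened for 15 min, then the thread with thrombus was removed and weighed.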

Data set [5] in a line: Fraction of unbound compound in rat plasma. In kind it is ADME, cell-free. The procedure, abridged:
(§2)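 Equilibrium dialysis of [14C]-labelled compound in plasma at targets of 0.1–100 mg L-1. Spiked plasma preincubated 15 min at 37 °C, then dialyzed 1 h at 37 °C against PBS pH 7.4 across a cellulose membrane. Radioactivity in buffer and plasma counted by LSC; fu = cu/c × 100.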

Data set [6] deals with Rattus norvegicus. As to the kind of experiment: In vivo antithrombotic activity of compound in the arteriovenous shunt model in anesthetized rats after intravenous administration. In kind it is functional. The procedure, abridged:
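Anesthetized rats with a carotid artery to jugular vein shunt: PE-60 catheters joined by a 30 mm PE-160 tube holding a rough nylon thread folded into a 20 mm double string. Compound in PEG/water/glycerol (996 g/100 g/60 g), or vehicle, given as iv bolus into a tail vein 10 min before thrombus induction. Shunt open 15 min; thread with thrombus withdrawn and weighed.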

The nature of data set [7]: Apparent volume of distribution at equilibrium after intravenous administration in rats. The following applies: rat, in vivo, read-out: Vss. In kind it is ADME, organism-based.
Data set [8] can be described thus: Half-life after intravenous administration to rats. Type of data set: ADME, organism-based. The following applies: rat, in vivo.
Data set [9] can be described thus: Plasma clearance in wistar rats after intravenous administration of the compound at a dose of 1 mg/kg. In kind it is ADME, organism-based. Also noted: dose 1 mg/kg, route intravenous. The note with it: rat. Put shortly: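 Rats given 1 mg kg-1 iv in EtOH/PEG400 (1:9), 1 mL kg-1.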
Data set [10] deals with T1, Coagulation factor X. Description: In vitro inhibition of human coagulation factor Xa after incubation for 10 min at 25 degree C.
Data set [11] in a line: Plasma clearance in wistar rats after intravenous administration of the compound at a dose of 0.3 mg/kg. In kind it is ADME, organism-based. Also noted: dose 0.3 mg/kg, route intravenous. The note with it: rat. Put shortly:
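Rats given 0.3 mg kg-1 iv in plasma/DMSO (99:1), 2 mL kg-1.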

Data set [12] in a line: Mean half-life after intravenous administration to rats at a dose of 1 and 3 mg/kg. In kind it is ADME, organism-based. Further details: dose 3 mg/kg, route intravenous. The following applies: rat, in vivo. Put shortly:
(§3)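 Rats given 1 and 3 mg kg-1 iv in PEG400/water (6:4), 5 mL kg-1. Values are means over both doses.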

Data set [13] can be described thus: Mean plasma clearance in female Beagle dogs after intravenous administration of the compound at a dose of 0.3 and 1 mg/kg. Further details: dose 1 mg/kg, route intravenous. Type of data set: ADME, organism-based, Canis lupus familiaris. The note with it: dog.
The nature of data set [14]: Mean apparent volume of distribution at equilibrium after intravenous administration in rats at a dose of 1 and 3 mg/kg. In kind it is ADME, organism-based. Further details: dose 3 mg/kg, route intravenous. The following applies: rat, in vivo, read-out: Vss. Put shortly:
as §3

Data set [15] in a line: Mean half-life after intravenous administration to female Beagle dogs at a dose of 0.3 and 1 mg/kg. Type of data set: ADME, organism-based, Canis lupus familiaris. Also noted: dose 1 mg/kg, route intravenous. The following applies: dog, in vivo.
Data set [16] is described as follows: Mean apparent volume of distribution at equilibrium after administration in female Beagle dogs at a dose of 0.3 and 1 mg kg-1 intravenously. Also noted: dose 1 mg kg-1, route intravenous. In kind it is ADME, organism-based, Canis lupus familiaris. The note with it: dog, in vivo, iv, read-out: Vss.
Data set [17] in a line: Mean plasma clearance in wistar rats after intravenous administration of the compound at a dose of 1 and 3 mg/kg. Type of data set: ADME, organism-based. Also noted: dose 3 mg/kg, route intravenous. The following applies: rat. The procedure, abridged: as §3
A short description of data set [18]: Fraction of unbound compound in female Beagle dog plasma. The following applies: read-out: Fraction free drug in plasma. Type of data set: ADME, cell-free, Canis lupus familiaris. Put shortly:
as §2

Data set [19] in a line: Bioavailability in female Beagle dog is the mean value of AUCnorm perorally to AUCnorm intravenously. Type of data set: ADME, organism-based, Canis lupus familiaris. The note with it: in vivo, po. Put shortly:
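Female beagle dogs dosed po at 0.3, 1 and 3 mg kg-1, 1 mL kg-1. Bioavailability = AUCnorm after oral dosing divided by AUCnorm after iv 0.3 or 1.0 mg kg-1 infusion.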

T1 sequence (P00742 41-179 limits assumed): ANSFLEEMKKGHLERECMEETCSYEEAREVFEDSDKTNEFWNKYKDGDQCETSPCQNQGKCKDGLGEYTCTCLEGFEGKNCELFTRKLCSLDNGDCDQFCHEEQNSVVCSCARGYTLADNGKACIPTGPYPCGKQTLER
T1 sequence (P00742 235-488 limits assumed): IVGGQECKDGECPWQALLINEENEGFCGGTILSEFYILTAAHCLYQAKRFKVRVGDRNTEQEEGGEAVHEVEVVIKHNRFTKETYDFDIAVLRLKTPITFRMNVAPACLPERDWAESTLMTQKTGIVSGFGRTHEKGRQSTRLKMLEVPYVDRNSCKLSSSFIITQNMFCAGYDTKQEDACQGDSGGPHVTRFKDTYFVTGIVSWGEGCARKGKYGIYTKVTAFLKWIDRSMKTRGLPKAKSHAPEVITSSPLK

Consider `Nc1cc(N2C[C@H](CNC(=O)c3ccc(Cl)s3)OC2=O)ccc1N1CCOCC1=O`, for which the Concentration was found to be 0.3 µM at Coagulation factor X [1] and 0.49 µM in the data set filed under Rattus norvegicus [2].
`O=C(NC[C@H]1CN(c2ccc(N3CCCC3=O)cc2)C(=O)O1)c1ccc(Cl)s1` gave a bioavailability in [3] of 65%. Besides, the 50% effective dose (ED50) in the data set on Rattus norvegicus [4] was over 30 mg/kg; with Rattus norvegicus [6], 7 mg/kg. For the same molecule, the fraction unbound in data set [5] (read-out: Fraction free drug in plasma) is 0.002. For the same molecule, the Concentration in the data set listed under Rattus norvegicus [2] is 2.8 µM. Moreover, the Vd in [7] came to 0.21 L/kg. In data set [8], this molecule showed a half-life of 66 min. Further, the clearance in data set [9] was 2.83 mL/min/kg.
As for `O=C(NC[C@H]1CN(c2ccc(N3CCSCC3)c(F)c2)C(=O)O1)c1cccs1`, the half-maximal inhibitory concentration (IC50) on Coagulation factor X [10] was determined as 20000 nM. This counts as double-digit micromolar.
`O=C(NC[C@H]1CN(c2ccc(N3CCOCC3=O)c(C(F)(F)F)c2)C(=O)O1)c1ccc(Cl)s1`: the Concentration on Coagulation factor X [1] was found to be 0.26 µM; in the data set listed under Rattus norvegicus [2] it was 0.32 µM. The molecule further registered an ED50 in the data set with Rattus norvegicus [6] of 3 mg/kg.
Turning to `O=C(NC[C@H]1CN(c2ccc(N3CCOCC3=O)c(F)c2)C(=O)O1)c1ccc(Cl)s1`, the ED50 in the data set with Rattus norvegicus [4] was 10 mg/kg; with Rattus norvegicus [6], 1 mg/kg. For the same molecule, the results for the Concentration on Coagulation factor X [1] and in the data set filed under Rattus norvegicus [2] were 0.17 µM and 0.32 µM, respectively. In [11], the clearance is 18.2 mL/min/kg. The Vd in data set [7] was 0.32 L/kg. Besides, the half-life in [8] was 18 min.
As for `N=C(N)COc1cccc(CN2CC3C(NC(=O)c4ccc(Cl)s4)C=CC[C@H]3C2=O)c1` (some centres not stated), the IC50 against Coagulation factor X [10] worked out at 120 nM. This lies in the sub-micromolar range.
For the molecule `Nc1cc(C(=O)NC[C@H]2CN(c3ccc(N4CCOCC4=O)cc3)C(=O)O2)sc1Cl`, inhibition on Coagulation factor X [10] was half-maximal at 8.5 nM (IC50).
With `O=C(NC[C@H]1CN(c2ccc(N3CCOCC3=O)cc2)C(=O)O1)c1ccc(Cl)s1` [RIVAROXABAN], the half-life in data set [12] and in [15] was 54 min throughout. For the same molecule, the clearance in data set [13] is 5 mL/min/kg; in data set [17], 6.67 mL/min/kg. For the same molecule, the bioavailability was found to be 60% in data set [3] and 86% in [19]. Also, the Vd in [14] was found to be 0.3 L/kg; in [16] it was 0.4 L/kg. For the same molecule, the ED50 with Rattus norvegicus [4] amounted to 5 mg/kg; in the data set with Rattus norvegicus [6], 1 mg/kg. For the same molecule, the Concentration stood at 0.23 µM on Coagulation factor X [1] and 0.3 µM in the data set filed under Rattus norvegicus [2]. For the same molecule, the “Fraction free drug in plasma” value in data set [5] turned out to be 1.3%. For the same molecule, in data set [18], the fraction unbound was determined as 0.104.
